# DDE Tn6 FP inh – disrupts Tn6 cyclic peptide binding to fibrin D-Dimer-E complex; 370,000 compounds, 0.21% hits; Fibrin DD(E) TRITC-Tn6 fluorescence polarization displacement; inhibition, % at 8.3 µM; P02675;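 active means inhibition above a per-campaign cutoff: mean of compounds within control limits plus 3 SD, cut at about 15% in these data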
# mABHD4 FP – inhibitors of mouse ABHD4 | Q8VD66 | purified mABHD4, FP-Rh probe fluorescence polarization | inhibition, % at 8.92 µM | 370,000 compounds, 0.54% hits | AID 720543;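 active means inhibition exceeding the mean over every tested compound plus 3 SD, cut at about 30% in these data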
#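 Assay system: mABHD4 protein; medium: HEPES pH 7.0, NaCl, Pluronic buffer; dosing: 8.92 µM, single dose; schedule: 45 min + 60 min at 25 °C; signal: FP readout, ex 525 nm / em 598 nm; read-out: normalized percent inhibition of probe labeling; repeats: single replicate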
# HTRA1 inh – HTRA1 (human) protease inhibition; 340,000 compounds, 0.5% hits; recombinant HTRA1, FP-rhodamine activity-based probe, fluorescence polarization; Q92743; AID 504803; inhibition, % at 5.96 µM; in the data active means inhibition above about 36%
# SIAE inh – blocks human sialic acid acetylesterase. Q9HAT2. SIAE FP-Rh probe binding, fluorescence polarization. inhibition, % at 9.66 µM. 370,000 compounds, 0.69% hits. AID 1053197;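 active means inhibition above a cutoff: mean of compounds within the control limits plus 3 SD of those, cut at about 17% in these data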
# Target sequence (Q9HAT2 whole entry, looked up): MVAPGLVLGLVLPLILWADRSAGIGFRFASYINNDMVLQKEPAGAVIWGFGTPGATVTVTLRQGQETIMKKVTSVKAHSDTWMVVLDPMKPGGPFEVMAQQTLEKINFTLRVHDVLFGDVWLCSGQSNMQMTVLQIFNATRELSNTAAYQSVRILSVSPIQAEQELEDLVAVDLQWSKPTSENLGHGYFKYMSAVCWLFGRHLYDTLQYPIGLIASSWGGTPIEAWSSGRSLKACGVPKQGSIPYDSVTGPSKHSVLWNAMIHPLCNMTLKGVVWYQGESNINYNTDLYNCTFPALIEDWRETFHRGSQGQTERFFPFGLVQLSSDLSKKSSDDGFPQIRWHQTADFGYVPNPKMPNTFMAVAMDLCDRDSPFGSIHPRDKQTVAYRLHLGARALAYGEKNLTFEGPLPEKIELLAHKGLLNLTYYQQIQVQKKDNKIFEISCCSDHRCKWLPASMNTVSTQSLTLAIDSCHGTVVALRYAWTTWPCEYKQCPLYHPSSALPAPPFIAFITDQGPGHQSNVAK
# Tn7 DDE FP – disrupts Tn7 cyclic peptide binding to fibrin D-Dimer-E complex | FP displacement of FITC-Tn7 peptide from fibrin DD(E); 0% = median of compound wells per plate | AID 720508 | 370,000 compounds, 0.13% hits | inhibition, % at 8.3 µM | P02675;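 active means inhibition above the mean of compounds falling within the control limits plus 3 SD of them, cut at about 14% in these data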
#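 System: human fibrin DD(E); quantity: Fibrin-DD(E) at 2 µM final; also added: fluorescent Tn7 probe at 0.1 µM; compound dosing: single nominal test concentration of 8.3 µM per compound; schedule: 10 min preincubation, 3 h with tracer, room temperature; detection: fluorescence polarization of the labelled Tn7 tracer; repeats: one replicate per compound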
# TCR CD3 inh – inhibitors of human TCR-CD3 interaction. inhibition, % at 9.4 µM. 360,000 compounds, 0.37% hits. TAMRA-labeled TCR probe fluorescence, biochemical;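 further: recombinant mutant TCR 2C K166C tagged with TAMRA read by polarization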
# HTRA1 conf – confirmation of human HTRA1 inhibitors. shares compounds with HTRA1 inh. recombinant HTRA1, FP-rhodamine activity-based probe, fluorescence polarization. inhibition, % at 5.96 µM. 1,600 compounds, 66% hits;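 active means mean inhibition over three repeats above a set limit taken from the earlier primary screen, cut at about 37% in these data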;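 further: inhibitors block probe binding so polarization drops and inhibition rises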
# BSA TAMRA ctr – interferes with TAMRA-BSA probe, flagging TCR-CD3 hits | TAMRA-labeled BSA probe fluorescence counterscreen | shares compounds with TCR CD3 inh | 1,200 compounds, 10% hits | inhibition, % at 9.4 µM; in the data active means inhibition above about 23%
# TCR-CD3 conf – confirmation of human TCR-CD3 interaction inhibitors; TAMRA-labeled TCR probe fluorescence binding assay; inhibition, % at 9.4 µM; 1,200 compounds, 48% hits; shares compounds with TCR CD3 inh
# Tn7 DDE conf – confirmation of inhibitors of Tn7 binding to human fibrin DD(E) | shares compounds with Tn7 DDE FP | FP displacement of TRITC-Tn7 peptide from DD(E); 0% set at plate's compound-well median | inhibition, % at 8.3 µM | 460 compounds, 5% hits | AID 720628;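 active means inhibition above the campaign cutoff, the mean of compounds within control limits plus 3 SD, cut at about 14% in these data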;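 further: displacers lower polarization since freed probe rises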
# Tn7 DDE ctr – counter-screen for inhibitors of Tn7 peptide binding to fibrin DD(E). shares compounds with Tn7 DDE FP. TRITC-Tn7 probe displacement, fluorescence polarization. inhibition, % at 8.3 µM. 460 compounds, 3% hits. AID 720633;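 active means inhibition above the cutoff, the mean of compounds lying between the control bounds plus 3 SD of those compounds, cut at about 17% in these data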
# Tn6 DDE ctr – counter-screen for inhibitors of Tn6 peptide binding to fibrin DD(E); shares compounds with DDE Tn6 FP inh; inhibition, % at 8.3 µM; AID 720621; 680 compounds, 2% hits; TRITC-Tn6 fluorescence polarization displacement; 0% = median of compound wells, not DMSO;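 active means inhibition above the mean of test compounds lying between the control limits plus 3 SD of those, cut at about 14% in these data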
# Tn6 DDE conf – DD(E)-Tn6 binding inhibition, FP confirmation. shares compounds with DDE Tn6 FP inh. FP displacement of TRITC-Tn6 peptide from DD(E); 0% = per-plate median of test wells. inhibition, % at 8.3 µM. 680 compounds, 10% hits;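 active means inhibition above the mean of compounds lying within the control limits plus 3 SD, cut at about 16% in these data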
# ABHD4 confirm – confirmation of mouse ABHD4 inhibitors; shares compounds with mABHD4 FP; purified mABHD4, FP-Rh probe fluorescence polarization; inhibition, % at 8.92 µM; 1,800 compounds, 55% hits; AID 720658;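 active means mean inhibition across replicates above the hit cutoff set in the primary screen, cut at about 30% in these data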
# SIAE confirm – confirmation of human SIAE inhibitors. shares compounds with SIAE inh. SIAE FP-Rh activity-based probe, fluorescence polarization. inhibition, % at 9.66 µM. 2,300 compounds, 13% hits. AID 1117263;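 active means mean inhibition of the replicates above the hit cutoff set in the primary screen, cut at about 17% in these data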;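 further: inhibitors lower polarization as more probe stays unbound to SIAE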
# Numbers stand for hits; . = inactive; / = not tested or not shown; + = active, no number. Most compounds without a hit are left out; they make up all but 1.8% or so of the library. Unless noted, no stated cut-off is given here; in the data, active means inhibition above about 19%; inactive means the rest.
SMILES,DDE Tn6 FP inh,mABHD4 FP,HTRA1 inh,SIAE inh,Tn7 DDE FP,TCR CD3 inh,HTRA1 conf,BSA TAMRA ctr,TCR-CD3 conf,ABHD4 confirm,SIAE confirm,others
COc1ccc2ccccc2c1C(O)c1nccn1C (stereo not drawn),17.2,40.4,39.0,57.0,32.7,78.8,.,.,.,87.8,42.8,Tn7 DDE conf=16.8;Tn7 DDE ctr=.;Tn6 DDE ctr=16.8;Tn6 DDE conf=.
O=[N+]([O-])c1ccc(N/N=C/c2ccc(O)c(O)c2O)c(S(=O)(=O)N2CCOCC2)c1,.,36.7,73.9,27.5,.,.,74.4,/,/,58.1,.,
O=C(Nc1cccc2[nH]ncc12)NS(=O)(=O)c1ccccc1,59.6,98.2,43.9,47.6,.,58.4,.,34.6,26.8,.,.,
COc1cccc2c1C(=O)c1c(O)c3c(c(O)c1C2=O)CC(O)(C(C)=O)CC3OC1CC(O)C(O)C(C)O1 (stereo not drawn),+,78.8,73.0,68.2,25.9,133.6,73.6,179.7,141.8,/,55.3,
COc1ccc2c3c(cccc13)C(=O)CC2,36.1,87.5,141.0,72.8,21.1,56.9,.,.,.,.,.,
COC(=O)[C@H](CC(C)C)N(Cc1cn(CC2CCCCC2)nn1)S(=O)(=O)c1ccccc1Br,.,.,/,.,.,/,/,/,/,/,/,
COc1cc(-c2ccc(Nc3ccccc3C(=O)O)c(OC)c2)ccc1Nc1ccccc1C(=O)O,.,53.6,42.4,30.5,.,.,56.0,/,/,80.2,22.1,
CC1(C)OC(C)(C)/C(=C/Nc2ccc(O)cc2)C1=O,.,62.0,63.5,32.6,.,33.0,.,.,.,.,.,
COc1ccccc1OCCOCCN1CCCC1,.,.,.,.,.,.,/,/,/,/,/,
O=C(O)CCCNc1cc(N2CCN(C(=O)c3ccco3)CC2)c2noc3c2c1C(=O)c1ccccc1-3,32.3,65.7,51.5,62.4,.,79.1,46.6,/,/,42.8,33.4,Tn6 DDE ctr=.;Tn6 DDE conf=58.2
COc1cc(/C=N\NC(=O)C(C)(C)O)ccc1OC/C=C/c1ccccc1,.,.,.,.,.,.,/,/,/,/,/,
CC1=CC2=NC(=O)CC(C)(C(=O)N(CC(=O)NC3CCCC3)c3ccccc3F)N2C=C1 (stereo not drawn),.,.,.,.,.,.,/,/,/,/,/,
O=C1C=CC(=O)c2c(O)c(CO)c(CO)c(O)c21,.,62.1,46.0,52.7,.,78.0,56.8,.,59.2,/,43.5,
Cc1ccc(C)c(NC(=O)CN(C)C(=O)c2ccc(S(=O)(=O)N3CCCCCC3)cc2)c1,.,.,.,.,.,.,/,/,/,/,/,
CN(C(=O)COC(=O)/C=C/c1ccc(S(=O)(=O)N2CCc3ccccc32)cc1)C1CCS(=O)(=O)C1 (stereo not drawn),.,.,/,.,.,.,/,/,/,/,/,
Cn1c(N2CCCC2)nc2c1c(=O)[nH]c(=O)n2C,.,.,.,.,.,.,/,/,/,/,/,
CCOc1ccc(Nc2ccc(N)c(S(=O)(=O)O)c2)cc1,22.2,107.1,93.2,21.1,.,42.4,53.1,.,20.9,54.6,.,Tn6 DDE ctr=.;Tn6 DDE conf=.
Cn1ccnc1CN1CCC[C@]2(CC[C@H](CCC#N)O2)C1,.,.,/,.,.,/,/,/,/,/,/,
Cc1ccccc1S(=O)(=O)N(C)C[C@H]1OCc2cnnn2CCCC(=O)N([C@H](C)CO)C[C@@H]1C,.,.,/,.,.,.,/,/,/,/,/,
CCOC(=O)N1CCC(NC(=O)CCN2C(=O)C3C4C=CC(C4)C3C2=O)CC1 (stereo not drawn),.,.,.,.,.,.,/,/,/,/,/,
Oc1ccc(NCc2ccc(OCc3ccccc3)cc2)cc1,.,53,47,29,.,30,.,/,/,.,.,
CSc1nnc(-c2ccccc2)c(-c2ccccc2)n1,.,.,.,.,.,.,/,/,/,/,/,
Cc1c(Br)c(O)c(Br)c2sc(=O)oc12,.,67.1,47.1,28.9,.,25.0,.,.,.,66.2,.,
Cc1cc(C(=O)N2CCN(c3ccccc3Cl)CC2)c(C)o1,.,.,.,.,.,.,/,/,/,/,/,
COc1ccc(/C=N\NC(=O)c2cc(O)c(O)c(O)c2)cc1CN1CCN(c2ccc(F)cc2)CC1,.,.,82.6,29.7,.,23.4,77.5,.,22.9,/,.,
SMILES,DDE Tn6 FP inh,mABHD4 FP,HTRA1 inh,SIAE inh,Tn7 DDE FP,TCR CD3 inh,HTRA1 conf,BSA TAMRA ctr,TCR-CD3 conf,ABHD4 confirm,SIAE confirm,others
CC(C)(C)C(=O)Nc1sc(-c2ccccc2)cc1C(=O)O,.,.,.,.,.,.,/,/,/,/,/,
COc1ccc(CNc2cccc3[nH]c(C(F)(F)F)nc23)cc1OC,.,.,39.6,19.1,.,.,.,/,/,/,.,
C=CCN=C1NN=C(c2cc(C)n(CCOC)c2C)CS1,.,.,.,.,.,.,/,/,/,/,/,
COc1ccc(Br)cc1CNc1ccc(O)cc1,.,65,74,32,.,31,.,.,.,30,.,
CC1CCCCC12NC(=O)N(CC(=O)OCC(=O)c1ccc(OC(F)F)cc1OC(F)F)C2=O (stereo not drawn),.,.,.,.,.,.,/,/,/,/,/,
Oc1ccc(N=Nc2ccc3c(c2)OCCO3)c2cccnc12,.,.,50,20,.,.,69,/,/,/,.,
CC1CCC(=NNC(=O)c2ccccc2-n2cccc2)CC1 (stereo not drawn),.,.,.,.,.,.,/,/,/,/,/,

# Source: PubChem BioAssay
